# Active and inactive are the calls of the source.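 The calls were made as follows, unless noted: active = potentiation averaged over duplicate wells exceeding buffer-only control mean by more than 3 SD; inactive = the rest.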
# Key:
# [1] = thallium flux activation in parental CHO cells, counter-screen for KCNQ1 potentiator project (AID 493006;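 active = duplicate-averaged activation above buffer control mean plus 5 SD of those controls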;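 as to activation: fluorescence ratio of max minus min over baseline after K+ and Tl+ depolarization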); details: parental CHO-K1 cells, FluxOR thallium flux, at 10 µM; stronger effect = higher value
# Method in brief: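 Material: untransfected host CHO-K1 cells with FluxOR thallium dye. Timing: overnight 37 °C plating, 90 min RT dye, 20 min compound. Detection: kinetic FluxOR fluorescence, 10 s baseline, 110 s after stimulus. Read-out basis: max-minus-min fluorescence over baseline, percent of buffer-to-R-L3 span. Replicates: duplicate wells per compound, percent values averaged.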
# [2] = biological target: Potassium voltage-gated channel subfamily KQT member 1 (Homo sapiens) (UniProt P51787); assay: KCNQ1 potassium channel potentiators, confirmation, FluxOR thallium flux, CHO cells, duplicates (AID 493007); details: KCNQ1 cell line, FluxOR thallium flux fluorescence, at 10 µM; stronger effect = higher value, % of reference activator effect, buffer zero;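 as to outcome: cells depolarized by a potassium plus thallium sulfate stimulus after compound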
# Method in brief: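 Test system – KCNQ1-expressing CHO cell line · Incubation – FluxOR dye loading 90 min, compound exposure 20 min, room temperature · Detection – FluxOR Tl+ flux fluorescence, 10 s baseline plus 110 s recording · Controls – buffer-only wells as 0% and R-L3 activator as 100%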
# [3] = biological target: Potassium voltage-gated channel subfamily KQT member 2 (Rattus norvegicus) (UniProt O88943); assay: rat KCNQ2 channel potentiation, selectivity assay for KCNQ1 potentiator project, KCNQ2-CHO-K1 cells (AID 493009;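 active = mean duplicate potentiation above the buffer control mean plus 5 SD of buffer wells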;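 also: assay conditions were tuned for KCNQ1 rather than KCNQ2 modulators; signal is max minus min fluorescence divided by baseline after thallium stimulus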); details: FluxOR thallium flux fluorescence, at 10 µM; stronger effect = higher value, scaled: buffer 0, activator control 100
# [4] = biological target: Potassium voltage-gated channel subfamily KQT member 1 (Homo sapiens) (UniProt P51787); assay: KCNQ1 channel current potentiators, confirmation, orthogonal assay for KCNQ1 potentiator project, IonWorks patch clamp, KCNQ1-CHO cells (AID 493184;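 active = current rise at least 3 SD above the untreated control mean in each of two repeat wells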); details: automated patch clamp current, at 10 µM; stronger effect = higher value
# Method in brief: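 Read-out: Percent current increase versus pre-compound level | Assay system: CHO cells carrying KCNQ1 | Measured by: Automated perforated-patch electrophysiology | Medium: External bath solution at pH 7.4 | Dosing: One dose, 10 µM final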
# Chain of Potassium voltage-gated channel subfamily KQT member 2 (Rattus norvegicus) (O88943 whole entry, looked up): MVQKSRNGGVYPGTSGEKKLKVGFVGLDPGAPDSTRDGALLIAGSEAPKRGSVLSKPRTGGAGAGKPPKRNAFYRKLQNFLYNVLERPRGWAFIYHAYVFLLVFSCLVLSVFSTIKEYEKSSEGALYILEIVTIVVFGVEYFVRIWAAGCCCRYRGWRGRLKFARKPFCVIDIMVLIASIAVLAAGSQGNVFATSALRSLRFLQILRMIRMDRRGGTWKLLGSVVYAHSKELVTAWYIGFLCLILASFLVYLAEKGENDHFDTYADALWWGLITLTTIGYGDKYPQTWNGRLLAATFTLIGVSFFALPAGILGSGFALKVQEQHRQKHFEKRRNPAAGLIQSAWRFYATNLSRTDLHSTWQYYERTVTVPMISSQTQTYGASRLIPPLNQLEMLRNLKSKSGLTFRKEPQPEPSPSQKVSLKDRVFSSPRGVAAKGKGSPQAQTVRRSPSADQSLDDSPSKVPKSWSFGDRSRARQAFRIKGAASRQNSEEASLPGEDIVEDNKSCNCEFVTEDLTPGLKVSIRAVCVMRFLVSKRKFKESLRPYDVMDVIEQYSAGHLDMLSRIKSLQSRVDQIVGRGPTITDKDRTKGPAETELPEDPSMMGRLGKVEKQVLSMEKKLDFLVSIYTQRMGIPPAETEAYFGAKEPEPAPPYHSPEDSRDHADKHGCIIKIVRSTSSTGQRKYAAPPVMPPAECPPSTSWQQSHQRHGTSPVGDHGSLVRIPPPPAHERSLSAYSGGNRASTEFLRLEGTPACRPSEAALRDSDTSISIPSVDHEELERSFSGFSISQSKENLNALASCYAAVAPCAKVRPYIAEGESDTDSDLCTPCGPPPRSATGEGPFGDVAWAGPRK
# Chain of Potassium voltage-gated channel subfamily KQT member 1 (Homo sapiens) (P51787 whole entry, looked up): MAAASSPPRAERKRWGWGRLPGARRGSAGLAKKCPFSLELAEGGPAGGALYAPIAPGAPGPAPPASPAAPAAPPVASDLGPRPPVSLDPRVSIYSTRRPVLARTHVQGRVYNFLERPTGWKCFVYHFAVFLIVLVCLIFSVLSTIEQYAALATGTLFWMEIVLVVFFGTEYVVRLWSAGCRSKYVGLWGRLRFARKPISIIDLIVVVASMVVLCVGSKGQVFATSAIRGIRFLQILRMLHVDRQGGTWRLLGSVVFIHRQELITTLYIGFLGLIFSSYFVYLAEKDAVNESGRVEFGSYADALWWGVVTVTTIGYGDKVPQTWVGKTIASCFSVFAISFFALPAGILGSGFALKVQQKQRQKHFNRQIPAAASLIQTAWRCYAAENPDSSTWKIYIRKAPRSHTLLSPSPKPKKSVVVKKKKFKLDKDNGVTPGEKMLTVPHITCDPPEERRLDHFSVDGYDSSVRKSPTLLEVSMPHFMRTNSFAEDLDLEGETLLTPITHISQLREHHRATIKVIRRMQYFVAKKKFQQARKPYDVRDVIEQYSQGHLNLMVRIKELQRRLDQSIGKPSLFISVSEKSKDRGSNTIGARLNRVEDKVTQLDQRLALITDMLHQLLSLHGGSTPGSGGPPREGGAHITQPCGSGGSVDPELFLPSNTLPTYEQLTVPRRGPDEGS
Compound,activation [1],potentiation [2],potentiation [3],outcome [4],outcome [1],outcome [2],outcome [3]
C=CCn1c(=S)[nH]c2sc3c(c2c1=O)CCC3,364% (active),124% (active),301% (active),inactive,,,
CC1CN(C(=S)NC(=O)c2ccc(Cl)cc2)CC(C)O1 (stereo not given),144% (active),24% (active),152% (active),inactive,,,
CCn1c(SCC(N)=O)nc2sc3c(c2c1=O)CCCC3,153% (active),34% (active),147% (active),inactive,,,
Cc1ccc(Cc2c[nH]c(=S)s2)cc1,348% (active),126% (active),343% (active),inactive,,,
COC(=O)COc1ccc(-c2ccccc2)cc1C=O,179% (active),34.5% (active),216% (active),inactive,,,
O=C(COc1ccccc1)N1CCN(S(=O)(=O)c2cccs2)CC1,,,,inactive,inactive,inactive,inactive
C[C@@H](NC(=O)OC(C)(C)C)c1nnc(S(=O)(=O)Cc2ccccc2)o1,,,158% (active),inactive,inactive,inactive,
CCOC(=O)Cc1csc(NC(=S)NC(=O)c2ccccc2Br)n1,233% (active),51% (active),239% (active),inactive,,,
O=C(NC(=S)N1CCN(Cc2ccc3c(c2)OCO3)CC1)c1cccc(Br)c1,314% (active),123% (active),349% (active),inactive,,,
CCOC(=O)C1(CCCc2ccccc2)CCN(Cc2cnc(C)s2)CC1,,,,inactive,inactive,inactive,inactive
Cn1ncc2c(O/N=C(\N)c3ccc(C(C)(C)C)cc3)ncnc21,,,,inactive,inactive,inactive,inactive
Cc1ccccc1NC(=S)NC(=O)c1cc(-c2ccccc2)nc2ccccc12,151% (active),53% (active),158% (active),inactive,,,
Cc1noc(C)c1S(=O)(=O)Nc1ccc(C#N)cc1,,,,inactive,inactive,inactive,inactive
Cc1ccc(/C=N/Nc2nc(C(C)(C)C)cs2)o1,,,,inactive,inactive,inactive,inactive
COc1cc(OC)cc(C(=O)NNC(=O)C(=O)Nc2cc(OC)c(Cl)cc2OC)c1,202% (active),64% (active),213% (active),inactive,,,
O=C(NC(=S)Nc1nc2ccccc2s1)c1ccco1,183% (active),31% (active),172% (active),inactive,,,
Oc1c(Br)cc(Br)cc1C=Nc1ccc2c(c1)OCCO2,159% (active),,,inactive,,inactive,inactive
CC(C)CCn1c(=S)[nH]c2ncccc2c1=O,152% (active),,,inactive,,inactive,inactive
C=CCn1c(=S)[nH]c2scc(-c3ccc(C)o3)c2c1=O,550% (active),276% (active),580% (active),inactive,,,
CCC(C)n1c(=S)[nH]c2c(sc3ccc([N+](=O)[O-])cc32)c1=O (stereo not given),764% (active),342% (active),709% (active),inactive,,,
CC(/C=N/n1c(C2CCCCC2)n[nH]c1=S)=C\c1ccccc1,,270% (active),423% (active),inactive,inactive,,
CC(C)c1ccc(OCC(=O)NNC(=S)NC(=O)c2ccco2)c(Br)c1,154% (active),68.5% (active),232% (active),inactive,,,
COc1ccccc1C(=O)NNC(=O)C(=O)Nc1ccc(C)cc1,534% (active),182% (active),593% (active),inactive,,,
COC(=O)CCCC[C@@H]1SC[C@@H](NC(=O)OC)[C@@H]1NC(=O)OC,,,,inactive,inactive,inactive,inactive
NC(=O)NC(=O)C[n+]1cccc(/C=N/O)c1,,,,inactive,inactive,inactive,inactive
CCCCCCCCCCC[N+](C)(C)CC/C=C1/c2ccccc2Sc2ccc(Cl)cc21,184% (active),64% (active),,inactive,,,inactive
S=C(N/N=C/c1ccccc1Cl)Nc1cccc(Cl)c1Cl,,71% (active),173% (active),inactive,inactive,,
O=C(NNC(=O)c1ccc(Cl)c(Cl)c1)c1ccncc1,,18.5% (active),,inactive,inactive,,inactive
O=C(NC(=S)N1CCN(c2ccc(F)cc2)CC1)c1cccs1,274% (active),84.5% (active),338% (active),inactive,,,
O=[N+]([O-])c1ccc(/C=C/C2=NN(c3ccccc3)C(c3ccco3)C2)o1 (stereo not given),,,,inactive,inactive,inactive,inactive

# Reference: PubChem BioAssay
